Test [1] has as its system Pseudomonas aeruginosa. Description: Antibacterial activity Pseudomonas aeruginosa at 40 ug/disc after 24 hrs by agar disc diffusion method. It is filed as functional. As to conditions: read-out: IZ. Put shortly: (§1)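 Agar disc diffusion. Strains were grown in Mueller Hinton broth for 18–24 h at 37 °C. The bacterial suspension was spread on Mueller Hinton agar, and dried loaded discs were placed on it once the plates were dry. Gentamycin and […] reference discs carried 40 mcg/disc from 1 mg/ml solutions. Plates were incubated 24 h at 37 °C, and clear inhibition zones were measured in mm.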
(In general: A growth-free zone around the sample is the usual read-out of agar diffusion tests.)

Test [2] deals with Salmonella typhimurium. The test can be described thus: Antibacterial activity Salmonella Typhimurium at 40 ug/disc after 24 hrs by agar disc diffusion method. Type of test: functional, Salmonella enterica subsp. enterica serovar Typhimurium. As to conditions: for zone of inhibition at 40 µg/disc: Salmonella enterica, read-out: IZ. Put shortly:
as §1

Test [3] deals with Escherichia coli. Description: Antibacterial activity Escherichia coli at 40 ug/disc after 24 hrs by agar disc diffusion method. Type of test: functional. Particulars: read-out: IZ. Put shortly: as §1
The test system of test [4] is Klebsiella pneumoniae. The test can be described thus: Antibacterial activity Klebsiella pneumoniae at 40 ug/disc after 24 hrs by agar disc diffusion method. Type of test: functional. Particulars: for zone of inhibition at 40 µg/disc: read-out: IZ. The method, boiled down:
as §1

For test [5], the system named is Bacillus subtilis. Description: Antibacterial activity Bacillus subtilis at 40 ug/disc after 24 hrs by agar disc diffusion method. Type of test: functional. Particulars: for zone of inhibition at 40 µg/disc: read-out: IZ. The method, boiled down:
as §1

Test [6] concerns Staphylococcus aureus. Description: Antibacterial activity Staphylococcus aureus at 40 ug/disc after 24 hrs by agar disc diffusion method. Type of test: functional. Particulars: read-out: IZ. The method, boiled down:
as §1

`CCOP(=O)(OCC)C(NNC(=O)c1nn(C)c2ccccc12)c1ccccc1` (stereo not drawn): the zone of inhibition at 40 µg/disc in test [1] was 1 mm; in test [2] it was 2 mm; in test [3], 0 mm; in test [4] it was 3 mm; in test [5] it was 5 mm; in test [6], 2 mm.

`CCOP(=O)(OCC)C(NNC(=O)c1nn(C)c2ccccc12)c1cccc(F)c1` (stereo not drawn): the zone of inhibition at 40 µg/disc in test [1] came to 7 mm; in test [2], 4 mm; in test [3], 5 mm; in test [4] it was 8 mm; in test [5], 4 mm; in test [6], 3 mm.

Take `NC[C@H]1O[C@H](O[C@H]2[C@H](O)[C@@H](O[C@H]3O[C@H](CO)[C@@H](O)[C@H](N)[C@H]3O)[C@H](N)C[C@@H]2N)[C@H](O)[C@@H](O)[C@@H]1O` [KANAMYCIN]: the zone of inhibition at 40 µg/disc stood at 21 mm in test [1]; 14 mm in test [2]; 13 mm in test [3]; 18 mm in test [4]; 15 mm in test [5]; 9 mm in test [6].

In the case of GENTAMICIN, the inhibition zone (IZ) is 11 mm in test [2] (Salmonella enterica subsp. enterica serovar Typhimurium), 13 mm in test [4] and 15 mm in test [5].

Take `CCOP(=O)(OCC)C(NNC(=O)c1nn(C)c2ccccc12)c1ccccc1Br` (stereo not drawn): the zone of inhibition at 40 µg/disc amounted to 4 mm in test [1]; 3 mm in test [2]; 1 mm in test [3]; 2 mm in test [4]; 7 mm in test [5]; 1 mm in test [6].

As to `CCOP(=O)(OCC)C(NNC(=O)c1nn(C)c2ccccc12)c1ccc(C(F)(F)F)cc1` (stereo not drawn), the zone of inhibition at 40 µg/disc in test [1] stood at 6 mm; in test [2], 5 mm; in test [3], 3 mm; in test [4], 7 mm; in test [5] it was 4 mm; in test [6] it was 5 mm.

Values taken from ChEMBL document CHEMBL1949668, “Synthesis of new α aminophosphonate system bearing Indazole moiety and their biological activity” (2012).
